{"source": "paper PMC10872764", "about": "(Journal of controlled release : official journal of the …, 2023)", "key": {"[1]": {"settings": "cited from earlier work"}, "ACE2 [2]": {"target": "T1, ACE2 (Homo sapiens, UniProt Q9BYF1)", "assay": "Activity of recombinant ACE2 with Zn chelation by DTPA", "format": "biochemical", "settings": "25 μg/mL H4 (200 ng/mL elsewhere in the source), 25 mM DTPA, 37 °C", "outline": "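Human recombinant ACE2 was incubated at 37 °C with or without test compound (25 μg/mL in methods; 200 ng/mL in legend). Free Zn was depleted with 25 mM DTPA. Activity was read by fluorogenic Mca-YVADAPK(Dnp)-OH cleavage (ex 330/em 405 nm) in MES/NaCl/ZnCl2/Brij-35 buffer, pH 6.5. Each dot is one treatment well; one-way ANOVA.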"}, "ACE2 [3]": {"target": "T1, ACE2", "assay": "ACE2 activity in culture medium of Calu-3 cells", "format": "cell-based"}, "[4]": {"system": "P. aeruginosa induced bacterial pneumonia", "assay": "P. aeruginosa induced bacterial pneumonia model, wild-type mice", "format": "in vivo, mouse", "settings": "wild-type mice infected with P. aeruginosa; treatment 18 h after inoculation", "outline": "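In wild-type C57BL/6 mice, P. aeruginosa was instilled intratracheally via tracheal intubation. Test compound (10 mg/kg) was given by nasal instillation 18 h after inoculation, and lungs were collected 30 h later (48 h post-infection). Lung sections were H&E-stained; n = 5 per group; one-way ANOVA with multiple comparisons.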"}, "[5]": {"system": "P. aeruginosa induced bacterial pneumonia", "assay": "P. aeruginosa induced bacterial pneumonia model, global ACE2 knockout", "format": "in vivo, mouse", "settings": "Ace2-/- mice infected with P. aeruginosa, H4 treatment, n = 3", "outline": "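Ace2−/− mice were given P. aeruginosa by intratracheal instillation via tracheal intubation, with test compound 18 h after inoculation and samples taken 30 h later; n = 3 per group. Endpoints: body weight at sacrifice, lung H&E, lung IFNγ, MPO immunofluorescence, and BAL flow cytometry (Fc block 20 min at 4 °C, viability dye, CD45+CD11b+Ly6G+ live cells).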"}, "ACE2 gene expression": {"system": "ACE2 gene expression", "assay": "ACE2 mRNA in Calu-3 cells by quantitative real-time PCR", "format": "cell-based, human", "settings": "25 μg/mL H4, varying durations"}, "Water solubility": {"assay": "Water solubility", "format": "physicochemical"}, "mouse lungs": {"system": "mouse lungs", "assay": "In vivo cytotoxicity", "settings": "mice, 2.5 mg/mL, 30 μl/mouse, nasal inhalation", "outline": "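Wild-type C57/Bl6 mice received 30 μl of a 2.5 mg/ml solution of self-assembled prodrug, or saline, by nasal inhalation. Lungs were collected 48 h later per methods (18 h per results). Tissue went to histopathology, apoptotic cell counts, immunofluorescence, and ELISA/qRT-PCR for proinflammatory cytokines. At least three mice per group; experiments repeated twice.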"}}}
{"molecule": "CC(=O)NCC(=O)O.CC(=O)NCC(=O)O.N=C(N)c1ccc(N=NNc2ccc(C(=N)N)cc2)cc1", "note": "[DIZE, diminazene aceturate]", "values": [{"measurement": "toxicity", "setting": "[1]", "result": "high toxicity"}]}
{"molecule": "O=C(O)CN(CCN(CC(=O)O)CC(=O)O)CCN(CC(=O)O)CC(=O)O", "note": "[DTPA, diethylenetriaminepentaacetic acid]", "values": [{"measurement": "ACE2 activity of recombinant ACE2", "setting": "ACE2 [2]", "result": "substantially diminishes ACE2 activity"}]}
{"molecule": "C[C@]12CC[C@@H]3c4ccc(O)cc4CC[C@H]3[C@@H]1C[C@@H](O)[C@@H]2O", "note": "[H4]", "values": [{"measurement": "plateau of ACE2 activity enhancement", "setting": "ACE2 [3]", "result": "around 50 μg/mL"}, {"measurement": "concentration range in which ACE2 activity is notably augmented", "setting": "ACE2 [3]; 0–500 μg/ml, 18 h, 37 °C, culture medium", "result": "5 to 50", "unit": "µg/mL"}, {"measurement": "mid-effective concentration for enhancing ACE2 activity", "setting": "ACE2 [3]; dose-dependent", "result": "10 to 30", "unit": "µg/mL"}, {"measurement": "ACE2 activity of recombinant ACE2", "setting": "ACE2 [2]", "result": "restore the ACE2 activity that had been inhibited by DTPA"}, {"measurement": "lung histopathology (H&E)", "setting": "[4]", "result": "alleviated histopathology"}, {"measurement": "body weight recovery", "setting": "[5]", "result": "no discernible effects"}, {"measurement": "lung histopathology (H&E)", "setting": "[5]", "result": "no discernible effects"}, {"measurement": "neutrophil infiltration into the lungs (BAL flow cytometry, MPO staining)", "setting": "[5]", "result": "did not diminish neutrophil infiltration"}, {"measurement": "production of MIP-2", "setting": "[5]", "result": "nor did it decrease the production of MIP-2"}, {"measurement": "proinflammatory cytokine IFNγ in lung tissue", "setting": "[5]", "result": "no discernible effects"}, {"measurement": "ACE2 mRNA levels", "setting": "ACE2 gene expression", "result": "did not induce ACE2 gene expression"}, {"measurement": "dissolution in water", "setting": "Water solubility; water, 25 °C, no method or source printed", "result": 0.5, "unit": "mg/mL"}]}
{"molecule": "Cc1ccc(S(=O)(=O)Oc2ccc3oc4c(CO)ccc(NCCN(C)C)c4c(=O)c3c2)cc1", "note": "[XNT, xanthenone]", "values": [{"measurement": "toxicity", "setting": "[1]", "result": "high toxicity"}]}
{"molecule": "H4-Succinic Acid-Val-Val-Glu-Glu-NH2 [H4 prodrug]", "values": [{"measurement": "toxicity in the lungs", "setting": "mouse lungs", "result": "non-detectable toxicity"}, {"measurement": "pro-inflammatory cytokine levels in lung tissues", "setting": "mouse lungs; ELISA and qRT-PCR", "result": "no surge in pro-inflammatory cytokine levels"}, {"measurement": "lung histopathology (H&E)", "setting": "[4]", "result": "enhanced histology"}, {"measurement": "solubility in water compared with H4", "setting": "Water solubility; photographs of aqueous solutions at 1 mg/mL (Fig. 4B)", "result": "improved solubility in water"}]}
